This is an account of results in ChEMBL document CHEMBL3351628, “2,4,5-Trisubstituted thiazole derivatives: a novel and potent class of non-nucleoside inhibitors of wild type and mutant HIV-1 reverse transcriptase” (Eur J Med Chem, 2014).

pIC50: −log10 of the molar value. Active and inactive are the calls of the source. The calls are words filed in the database; no cut-off is given here.

For data set [1], the system named is Human immunodeficiency virus 1. Description: Antiviral activity against HIV1 harboring reverse transcriptase Y181C mutant infected in HEK293T cells transfected with plasmid VSV-G/pNL4-3.luc.R-E- assessed as inhibition of viral replication after 48 hrs by luciferase reporter gene assay. The class given is functional, organism-based, HEK-293T. The method, boiled down: (§1)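 VSV-G-pseudotyped single-cycle virus: VSVG plasmid plus env-deficient pNL4-3.luc.R⁻E⁻ vector (wild type or RT-mutant) co-transfected into HEK 293T by calcium phosphate. Medium changed at 16 h, supernatant collected 48 h post-transfection, normalised by p24 ELISA to 0.2 ng p24/mL. HEK 293T targets seeded a day ahead; compound added 15 min before virus. Cells lysed 48 h post-infection, luciferase read. IC50 from dose–infectivity curves.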

The subject of data set [2] is Human immunodeficiency virus 1. The experiment in a line: Antiviral activity against HIV1 harboring reverse transcriptase K103N mutant infected in HEK293T cells transfected with plasmid VSV-G/pNL4-3.luc.R-E- assessed as inhibition of viral replication after 48 hrs by luciferase reporter gene assay relative HIV1. Type of data set: functional, HEK-293T.
The subject of data set [3] is Human immunodeficiency virus 1. The experiment in a line: Antiviral activity against wild type HIV1 infected in HEK293T cells transfected with plasmid VSV-G/pNL4-3.luc.R-E- assessed as inhibition of viral replication after 48 hrs by luciferase reporter gene assay. The class given is functional, organism-based, HEK-293T. Conditions: for pIC50: Human immunodeficiency virus 1, HEK-293T, 48 h, read-out: IC50. In a few lines: as §1
(In general: Reporter assays use an easily measured gene product as a stand-in for the process of interest.)

Data set [4] has as its system Human immunodeficiency virus 1. Description: Antiviral activity against HIV1 harboring reverse transcriptase K103N mutant infected in HEK293T cells transfected with plasmid VSV-G/pNL4-3.luc.R-E- assessed as inhibition of viral replication after 48 hrs by luciferase reporter gene assay. The class given is functional, organism-based, HEK-293T. The method, boiled down:
as §1

The subject of a further data set is HEK-293T. The experiment in a line: Cytotoxicity against HEK293T cells at 10 uM after 48 hrs. Type of data set: cell-based. Conditions: human. In a few lines:
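HEK 293T cells incubated 48 h with compound at final 10 μM under the antiviral culture conditions, without virus. Viability read with a cell proliferation assay kit.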

Data set [5] is described as follows: Retention time of the compound by HPLC analysis. Type of data set: physicochemical.
In data set [6] the test system is Human immunodeficiency virus 1. The experiment in a line: Antiviral activity against HIV1 harboring reverse transcriptase Y181C mutant infected in HEK293T cells transfected with plasmid VSV-G/pNL4-3.luc.R-E- assessed as inhibition of viral replication after 48 hrs by luciferase reporter gene assay relative HIV1. The class given is functional, HEK-293T.
Data set [7] has as its system Human immunodeficiency virus 1. The experiment in a line: Antiviral activity against HIV1 infected in 293T cells assessed as time of 50% failure. Type of data set: functional.
Data set [8] deals with Human immunodeficiency virus 1. The experiment in a line: Antiviral activity against HIV1 harboring reverse transcriptase K103N/P225H double mutant infected in HEK293T cells transfected with plasmid VSV-G/pNL4-3.luc.R-E- assessed as inhibition of viral replication after 48 hrs by luciferase reporter gene assay. Type of data set: functional, organism-based, HEK-293T. The method, boiled down:
as §1

In data set [9] the test system is Human immunodeficiency virus 1. Description: Antiviral activity against HIV1 harboring reverse transcriptase Y188L mutant infected in HEK293T cells transfected with plasmid VSV-G/pNL4-3.luc.R-E- assessed as inhibition of viral replication after 48 hrs by luciferase reporter gene assay. The class given is functional, organism-based, HEK-293T. The method, boiled down:
as §1

Data set [10] concerns Human immunodeficiency virus 1. Description: Antiviral activity against HIV1 harboring reverse transcriptase K103N/V108I double mutant infected in HEK293T cells transfected with plasmid VSV-G/pNL4-3.luc.R-E- assessed as inhibition of viral replication after 48 hrs by luciferase reporter gene assay. Type of data set: functional, organism-based, HEK-293T. In a few lines: as §1

Data set [11] relates to Human immunodeficiency virus 1. Description: Antiviral activity against HIV1 harboring reverse transcriptase K103N/G190A double mutant infected in HEK293T cells transfected with plasmid VSV-G/pNL4-3.luc.R-E- assessed as inhibition of viral replication after 48 hrs by luciferase reporter gene assay. Type of data set: functional, organism-based, HEK-293T. In a few lines: as §1

The subject of data set [12] is Human immunodeficiency virus 1. Description: Antiviral activity against HIV1 harboring reverse transcriptase K103N/V108I double mutant infected in HEK293T cells transfected with plasmid VSV-G/pNL4-3.luc.R-E- assessed as inhibition of viral replication after 48 hrs by luciferase reporter gene assay relative HIV1. Type of data set: functional, HEK-293T.
The subject of data set [13] is Human immunodeficiency virus 1. The experiment in a line: Antiviral activity against HIV1 harboring reverse transcriptase […]/K103N double mutant infected in HEK293T cells transfected with plasmid VSV-G/pNL4-3.luc.R-E- assessed as inhibition of viral replication after 48 hrs by luciferase reporter gene assay relative HIV1. The class given is functional, HEK-293T.

Data set [14] deals with Human immunodeficiency virus 1. Description: Antiviral activity against HIV1 harboring reverse transcriptase K103N/G190A double mutant infected in HEK293T cells transfected with plasmid VSV-G/pNL4-3.luc.R-E- assessed as inhibition of viral replication after 48 hrs by luciferase reporter gene assay relative HIV1. Type of data set: functional, HEK-293T.
Data set [15] concerns Human immunodeficiency virus 1. The experiment in a line: Antiviral activity against HIV1 harboring reverse transcriptase Y188L mutant infected in HEK293T cells transfected with plasmid VSV-G/pNL4-3.luc.R-E- assessed as inhibition of viral replication after 48 hrs by luciferase reporter gene assay relative HIV1. The class given is functional, HEK-293T.
For data set [16], the system named is Human immunodeficiency virus 1. The experiment in a line: Antiviral activity against HIV1 harboring reverse transcriptase K103N/P225H double mutant infected in HEK293T cells transfected with plasmid VSV-G/pNL4-3.luc.R-E- assessed as inhibition of viral replication after 48 hrs by luciferase reporter gene assay relative HIV1. Type of data set: functional, HEK-293T.

In data set [17] the test system is Human immunodeficiency virus 1. Description: Antiviral activity against HIV1 harboring reverse transcriptase […]/K103N double mutant infected in HEK293T cells transfected with plasmid VSV-G/pNL4-3.luc.R-E- assessed as inhibition of viral replication after 48 hrs by luciferase reporter gene assay. Type of data set: functional, organism-based, HEK-293T. In a few lines: as §1

Data set [18] concerns Human immunodeficiency virus 1. Description: Antiviral activity against HIV1 at 10 uM. Type of data set: functional, organism-based.
Setting [19] is: Human immunodeficiency virus 1, HEK-293T, 48 h.

In general, pIC50 refers to −log10 of the IC50, conventionally taken in molar units. With `COc1ccc(-c2nc(NCc3ccc(N(C)C)cc3)sc2Cc2ccccc2)cc1`, the negative-log IC50 (pIC50) is 4.15 in data set [1] (setting [19]), 6.06 in data set [3] and 4.18 in data set [4] (setting [19]). For the same compound, the results for the “fold change (FC)” value in data set [2] and in data set [6] were 76 and 82, respectively. The Activity entry in the data set with HEK-293T is given as “Non-toxic”. The compound further registered a Retention_time in data set [5] of 33.97 min.

For the compound `COc1ccc(-c2nc(NCc3ccc(O)cc3)sc2Cc2ccccc2)cc1`, the figures for the negative-log IC50 (pIC50) in data set [1] (setting [19]), in data set [3] and in [4] (setting [19]) were 5.18, 6.19 and 5.08, respectively. The “fold change (FC)” value in [2] was 13; in [6], 10. The Activity result in the data set on HEK-293T is recorded as “Non-toxic”. In addition, in data set [5], the Retention_time is listed as 16.52 min.

`COc1ccc(CNc2nc(-c3ccc(F)cc3F)c(Cc3ccccc3)s2)cc1`: the negative-log IC50 (pIC50) was 5.84 in data set [1] (setting [19]); 5.44 in [8] (setting [19]); under 5.00 in [9] (setting [19]); 5.74 in data set [10] (setting [19]); 6.40 in data set [11] (setting [19]); 7.19 in data set [3]. Also, the pIC50 in data set [4] (setting [19]) is 6.39; in [17] (setting [19]), 5.27. Besides, in data set [7], the Time came out at 8.6 h. For the same compound, the “fold change (FC)” value was 6.4 in data set [2]; 28.8 in data set [12]; 83.8 in [13]; 6.3 in [14]; over 156 in [15]; 22.8 in data set [6]. Moreover, the “fold change (FC)” value in [16] amounted to 56.1. For the same compound, the Activity result with HEK-293T is “Non-toxic”. Further, the Retention_time in data set [5] worked out at 17.37 min.

For the compound `O=C1Nc2ccc(Cl)cc2[C@@](C#CC2CC2)(C(F)(F)F)O1` [EFAVIRENZ], the pIC50 in data set [1] (hek-293t) was 8.25; in data set [8] (hek-293t), 6.80; in data set [9] (hek-293t), 6.32; in [10] (hek-293t), 7.08; in data set [11] (hek-293t) it was 7.25; in [3] it was 9.08. The pIC50 in [4] (hek-293t) is 7.23; in data set [17] (hek-293t), 5.60. In addition, the Time in data set [7] is 8.8 h. In addition, the “fold change (FC)” value in data set [2] worked out at 56; in [12], 79.8; in [13], 2394; in [14], 538; in data set [15] it was 461.5; in [6], 5.4. The “fold change (FC)” value in [16] is 154. The Activity result in the data set on HEK-293T was “Non-toxic”.

Take `Cc1cn([C@H]2C[C@H](N=[N+]=[N-])[C@@H](CO)O2)c(=O)[nH]c1=O` [ZIDOVUDINE]: in data set [7], the Time was 7.7 h.

For the compound `COc1ccc(CNc2nc(-c3ccccc3F)c(Cc3ccccc3)s2)cc1`, the pIC50 in data set [1] (setting [19]) is 5.90; in data set [8] (setting [19]), 5.32; in data set [9] (setting [19]), under 5.00; in [10] (setting [19]), 5.33; in data set [11] (setting [19]), 6.80; in data set [3], 7.21. Besides, the figures for the pIC50 in data set [4] (setting [19]) and in [17] (setting [19]) were 6.27 and 5.28, respectively. The Time in [7] is 8.6 h. For the same compound, the “fold change (FC)” value is listed as 8.7 in [2]; 76.3 in data set [12]; 84.5 in [13]; 2.6 in [14]; over 161 in [15]; 20.3 in [6]. Further, the “fold change (FC)” value in data set [16] is 77.6. For the same compound, the Activity entry in the data set with HEK-293T was “Non-toxic”. The compound further showed a Retention_time in [5] of 24.29 min.

As for `COc1ccc(-c2nc(N(C)C)sc2Cc2ccccc2)cc1`, the inhibition result in data set [18] is “inactive”. In addition, the IC50 entry in data set [3] (hek-293t) is given as “Not Active”. The Activity entry in the data set with HEK-293T is recorded as “Non-toxic”. The compound also had a Retention_time in [5] of 35.28 min.

As for `Cc1nnc(C(=O)NC(C)(C)c2nc(C(=O)NCc3ccc(F)cc3)c(O)c(=O)n2C)o1` [RALTEGRAVIR], the Time in data set [7] worked out at 12 h.

With `COc1ccc(CNc2nc(-c3ccccc3Cl)c(Cc3ccccc3)s2)cc1`, the negative logarithm of the IC50 (pIC50) is 6.10 in data set [1] (setting [19]); 6.11 in data set [8] (setting [19]); under 5.00 in data set [9] (setting [19]); 6.09 in data set [10] (setting [19]); 5.38 in [11] (setting [19]); 7.34 in data set [3]. Besides, the pIC50 in [4] (setting [19]) was 6.62; in data set [17] (setting [19]), 5.29. Besides, in data set [7], the Time is 9 h. In addition, the “fold change (FC)” value in data set [2] is reported as 5.2; in data set [12] it was 17.8; in [13], 111; in [14], 90.9; in data set [15], over 217; in data set [6], 17.2. In addition, the “fold change (FC)” value in [16] was found to be 17. In addition, the Activity entry in the data set with HEK-293T was “Non-toxic”. Also, the Retention_time in [5] worked out at 26.43 min.

As for `Cc1ccnc2c1NC(=O)c1cccnc1N2C1CC1` [NEVIRAPINE], the pIC50 in data set [1] (hek-293t) was 4.18; in [8] (hek-293t) it was 5.26; in data set [9] (setting [19]), under 5.00; in [10] (hek-293t) it was 5.55; in data set [11] (setting [19]), under 5.00; in data set [3], 7.51. In addition, the negative-log IC50 (pIC50) in [4] (hek-293t) was 4.79; in [17] (setting [19]), 5.30. Besides, the Time in data set [7] is 8.3 h. Moreover, the “fold change (FC)” value is given as 519 in [2]; 90 in data set [12]; 161 in data set [13]; over 322 in data set [14]; over 322 in data set [15]; 2152 in data set [6]. Moreover, the “fold change (FC)” value in data set [16] is recorded as 177. Moreover, the Activity entry in the data set on HEK-293T is reported as “Non-toxic”.
